Data: ChEMBL document CHEMBL5230162 (RSC Med Chem, 2023)
≈ marks a conversion by molar mass, not a printed value. Calls of active or inactive are those of the source. The calls are words filed in the database; no cut-off is given here.

What was measured:
[1] = Stability of the compound in acetate buffer at pH 5 measured after 24 hrs by HPLC-MS analysis; assay type: physicochemical; conditions: pH 5, 24 h
Method in brief: (§1)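 Incubated at 37 °C. Aliquots taken at 0, 0.5, 1, 2, 4, 8 and 24 h and quenched in cold methanol, stored at −20 °C, centrifuged, and the supernatant analysed by HPLC-MS.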

[2] = biological target: T1, 3-hydroxy-3-methylglutaryl-coenzyme A reductase (Homo sapiens) (UniProt P04035); assay: Inhibition of HMG-CoA reductase (unknown origin) in neutral aqueous media
T1 sequence (whole entry): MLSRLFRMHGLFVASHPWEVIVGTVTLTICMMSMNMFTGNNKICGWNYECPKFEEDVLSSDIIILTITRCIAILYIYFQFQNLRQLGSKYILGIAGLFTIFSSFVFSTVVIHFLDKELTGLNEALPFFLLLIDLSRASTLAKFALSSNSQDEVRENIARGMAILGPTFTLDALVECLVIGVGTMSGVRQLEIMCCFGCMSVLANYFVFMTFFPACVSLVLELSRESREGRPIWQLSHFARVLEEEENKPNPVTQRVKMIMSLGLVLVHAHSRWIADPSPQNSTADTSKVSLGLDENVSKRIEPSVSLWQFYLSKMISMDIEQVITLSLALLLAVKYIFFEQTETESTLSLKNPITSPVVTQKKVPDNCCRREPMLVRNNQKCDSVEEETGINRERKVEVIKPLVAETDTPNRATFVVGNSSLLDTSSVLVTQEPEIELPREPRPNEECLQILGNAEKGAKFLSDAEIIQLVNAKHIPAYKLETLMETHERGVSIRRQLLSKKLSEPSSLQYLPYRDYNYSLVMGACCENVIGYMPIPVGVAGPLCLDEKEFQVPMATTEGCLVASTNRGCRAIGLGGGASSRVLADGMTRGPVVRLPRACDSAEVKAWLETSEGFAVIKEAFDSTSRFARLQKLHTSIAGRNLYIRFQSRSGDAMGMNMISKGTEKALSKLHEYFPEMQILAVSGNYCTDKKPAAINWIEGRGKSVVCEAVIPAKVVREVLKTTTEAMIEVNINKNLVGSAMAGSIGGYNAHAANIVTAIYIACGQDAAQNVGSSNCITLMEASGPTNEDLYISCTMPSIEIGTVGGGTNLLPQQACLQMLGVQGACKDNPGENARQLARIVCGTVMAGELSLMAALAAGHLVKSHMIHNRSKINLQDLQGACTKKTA
Method in brief: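 HMG-CoA reductase kit assay. Compounds were 0.1 mM working solutions made from 0.01 M DMSO stocks diluted in water; 2 μL of each added per well. NADPH consumption followed as absorbance at 340 nm every 20 s for up to 10 min. Activity calculated from the NADPH extinction coefficient. Run in triplicate.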

[3] = biological target: T1, 3-hydroxy-3-methylglutaryl-coenzyme A reductase (Homo sapiens); assay: Inhibition of HMG-CoA reductase (unknown origin) in presence of cathepsin B
Method in brief: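 Compound (40 μM final) incubated for 24 h at 37 °C with recombinant cathepsin B (30 nM final) in 0.1 M sodium acetate pH 3.6, 100 mM NaCl, 1 mM EDTA, 0.6% DMSO. 5 μL of the mixture then tested in the HMG-CoA reductase kit assay: absorbance at 340 nm every 20 s for up to 10 min, in triplicate. Controls: enzyme-only buffer and compound without protease.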

[4] = Solubility of the compound in water incubated for 15 mins under shaking conditions by UV spectrophotometry relative to atorvastatin; assay type: physicochemical; conditions: buffer, 0.25 h
Method in brief: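 Excess compound shaken strongly in 1 ml water for 15 min, then filtered or centrifuged. 50 μL of the saturated solution diluted into 1 mL methanol. Absorbance read at 290 nm and concentration taken from standard curves.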

[5] = Stability of the compound in PBS buffer at pH 7.4 measured after 24 hrs by HPLC-MS analysis; assay type: physicochemical; conditions: pH 7.4, 24 h; method in brief: as §1
[6] = Solubility of the compound in water incubated for 15 mins under shaking conditions by UV spectrophotometry; assay type: physicochemical
[7] = Binding affinity to human ASGPR assessed as equilibrium dissociation constant by surface plasmon resonance spectroscopy
[8] = Stability of the compound in acetate buffer at pH 5 measured for 24 hrs by HPLC-MS analysis; assay type: physicochemical; conditions: pH 5, 24 h; method in brief: as §1

Row | Stability [1] | inhibition (active/not active) [2] | inhibition [3] | fold change (FC) [4] | Stability [5] | solubility at 0.25 h [6] | Kd [7] | Stability [8] | SMILES
1 | Stable | inactive | Active | 5 | Stable | 540 µM (≈ 478 µg/mL) | 161 nM |  | CC(=O)N[C@H]1[C@H](OCCn2cc(CNC(=O)C[C@H](O)C[C@H](O)CCn3c(-c4ccc(F)cc4)c(-c4ccccc4)c(C(=O)Nc4ccccc4)c3C(C)C)nn2)O[C@H](CO)[C@H](O)[C@@H]1O
2 |  | Active |  |  |  | 200 µM (≈ 169 µg/mL) | 48 nM | Stable | CC(=O)N[C@@H]1[C@@H](O)[C@@H](O)[C@@H](CO)O[C@H]1n1cc(COC(=O)C[C@H](O)C[C@H](O)CCn2c(-c3ccc(F)cc3)c(-c3ccccc3)c(C(=O)Nc3ccccc3)c2C(C)C)nn1
3 |  |  | Active |  |  |  |  |  | CC[C@H](C)C(=O)O[C@H]1C[C@H](O)C=C2C=C[C@H](C)[C@H](CC[C@@H](O)C[C@@H](O)CC(=O)O)[C@H]21
4 | Stable | inactive | Active | 4 | Stable | 450 µM (≈ 379 µg/mL) | 113 nM |  | CC(=O)N[C@@H]1[C@@H](O)[C@@H](O)[C@@H](CO)O[C@H]1n1cc(CNC(=O)C[C@H](O)C[C@H](O)CCn2c(-c3ccc(F)cc3)c(-c3ccccc3)c(C(=O)Nc3ccccc3)c2C(C)C)nn1
5 |  |  |  |  |  | 30 µM (≈ 26.5 µg/mL) | 0.15 nM |  | CC(=O)N[C@@H]1[C@@H](O)[C@@H](O)[C@@H](CO)O[C@H]1n1cc(COC(=O)C[C@H]2C[C@@H](CCn3c(-c4ccc(F)cc4)c(-c4ccccc4)c(C(=O)Nc4ccccc4)c3C(C)C)OC(C)(C)O2)nn1
6 |  |  |  |  |  |  | 4500 nM |  | CC(=O)N[C@@H]1[C@@H](O)[C@@H](O)[C@@H](CO)O[C@@H]1O
7 |  |  |  | 4 |  | 430 µM (≈ 346 µg/mL) | 69 nM |  | CC(=O)N[C@H]1[C@H](OCCNC(=O)C[C@H](O)C[C@H](O)CCn2c(-c3ccc(F)cc3)c(-c3ccccc3)c(C(=O)Nc3ccccc3)c2C(C)C)O[C@H](CO)[C@H](O)[C@@H]1O
8 |  |  |  |  |  | 320 µM (≈ 284 µg/mL) | 79 nM | Stable | CC(=O)N[C@H]1[C@H](OCCn2cc(COC(=O)C[C@H](O)C[C@H](O)CCn3c(-c4ccc(F)cc4)c(-c4ccccc4)c(C(=O)Nc4ccccc4)c3C(C)C)nn2)O[C@H](CO)[C@H](O)[C@@H]1O
9 |  | Active |  |  |  | 50 µM (≈ 46.4 µg/mL) | 0.33 nM |  | CC(=O)N[C@H]1[C@H](OCCn2cc(COC(=O)C[C@H]3C[C@@H](CCn4c(-c5ccc(F)cc5)c(-c5ccccc5)c(C(=O)Nc5ccccc5)c4C(C)C)OC(C)(C)O3)nn2)O[C@H](CO)[C@H](O)[C@@H]1O
